This sample holds only a part of the variants without activity.
B1: tRNA (parent)
chain: GUUCCGUUGGCGUAAUGGUAACGCGUCUCCCUCCUAAGGAGAAGACUGCGGGUUCGAGUCCCGUACGGAACG

Variants of: B1
Experiment: yeast fitness relative to wild type (ratio to wild type); higher = fitter; tRNA-Arg(CCU), competitive growth, 37 C, YPD
Outline: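 Changes in genotype frequencies gave Darwinian fitness relative to wild type. Frequencies were read by 100-nucleotide paired-end sequencing of gene amplicons before and after pooled Saccharomyces cerevisiae strains, carrying tRNA-Arg(CCU) gene variants at the native locus, were competed in YPD at 37°C for 24 hours in six replicates. A genotype was kept only with ≥ 100 starting reads, and estimates < 0.5 were set to 0.5.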

| Variant | yeast fitness |
| --- | --- |
| A14G C30A A42G G44A | 0.569 |
| A14G C27U U28C | 0.541 |
| A14C U16C A21G C29A C34U A69U | ≤ 0.5 |
| A14C A15C U16C C27U C29A C34G G50C | ≤ 0.5 |
| A14U A36C U53C A69C | ≤ 0.5 |
| A14G U64C | 0.924 |
| A14C A15U C30U C34G A43G G48C C49U C61U | ≤ 0.5 |
| A14G U19C G68A | 0.559 |
| A14G U19A C27G U28A C34A A36G A43G | 0.608 |
| A14G U19A A20G A40U | ≤ 0.5 |
| A14C A45U G50C C66G | ≤ 0.5 |
| A14C G18A A20U | ≤ 0.5 |
| A14U A70U | 0.713 |
| U13C U35C G48A C60A | ≤ 0.5 |
| A14C A37C G51A U59A | 0.56 |
| A14G A45G G50A | ≤ 0.5 |
| A14C A21G A37C G50A A57C | ≤ 0.5 |
| A14C A69C | 0.654 |
| A14U A45C U47C C55U A65C A69C | ≤ 0.5 |
| U13G G41C | 0.782 |
| A14G G41A A70G | 0.638 |
| A14G A21G | 0.989 |
| A14G A21C | 0.866 |
| A14C G39C C60U | ≤ 0.5 |

| Variant | yeast fitness |
| --- | --- |
| A14C A15U C27U U32C U35G A70U | ≤ 0.5 |
| A14C C49G A70U | ≤ 0.5 |
| A14G C24U A43U A65C | ≤ 0.5 |
| A14C A36G G41A G48C U59C A70C | ≤ 0.5 |
| U13G A14U U16A G17U | ≤ 0.5 |
| A14C C55G A57U C62U | ≤ 0.5 |
| A14C A20G A45C A57C | ≤ 0.5 |
| U13G | 1.03 |
| U13G C61A C66A | ≤ 0.5 |
| A14G C46U | 0.886 |
| A14G C22U C24U A65C | ≤ 0.5 |
| U13C G68C | 0.877 |
| A14G U19C C60G | ≤ 0.5 |
| A14G A15G U35C | 0.572 |
| U13C G25C C27G | 0.539 |
| A14G A21U U47G C49G G56C | ≤ 0.5 |
| A14C C34A G48C | ≤ 0.5 |
| U13C G23C C30G A65C | ≤ 0.5 |
| A14U A42U | 0.652 |
| A14U A42G | 0.529 |
| A14C C24U G51C U54A | ≤ 0.5 |
| A14G G25A C30A | 0.563 |
| U13C C49G C61G | ≤ 0.5 |
| U13G U32A C33A | ≤ 0.5 |

| Variant | yeast fitness |
| --- | --- |
| A14G A20C C31G A45U G48C | ≤ 0.5 |
| A14U A40U U54A C55U U64C | ≤ 0.5 |
| U13C C55A | 0.611 |
| A14C C24A C61A | ≤ 0.5 |
| A14G A43G | 0.932 |
| A14G A36G A45U | 0.534 |
| A14G G23U G58A | ≤ 0.5 |
| A14G A42C G50A A70C | 0.593 |
| U13G C46G | 1.12 |
| A14G C27A C49G U53A C62A | ≤ 0.5 |
| A14C C46G C60G | ≤ 0.5 |
| A14C C55A A65U | ≤ 0.5 |
| A14C A45G | 0.611 |
| A14G C46U G50C G51A C55U A57U C62G A70U | ≤ 0.5 |
| A14G G58A | 0.836 |
| A14C A20G | 0.647 |
| U13G U19C C61U | ≤ 0.5 |
| U13C U16G C49G | 0.617 |
| A14C A36G A43U G68A | 0.522 |
| A14G C34G A43C U47C | 0.533 |
| A14G U35A G56A C66U | ≤ 0.5 |
| A14C A57C C62U | ≤ 0.5 |
| A14G C22A C27A C29U A42C G63C | ≤ 0.5 |
| A14C C30U A43G | ≤ 0.5 |

| Variant | yeast fitness |
| --- | --- |
| A14C C22G G67A | ≤ 0.5 |
| A14C G17C G18A G23C | 0.554 |
| A14U A15G C34G | ≤ 0.5 |
| A14C U28C A40G C55A A57C C62U | ≤ 0.5 |
| A14C C29A G50A G68C A70C | ≤ 0.5 |
| A14U A40G A45U G56A | ≤ 0.5 |
| U13G C22U C30A | 0.598 |
| U13G U16G C31G C49U A57G | ≤ 0.5 |
| U13C G23A | 0.759 |
| A14U C22G A57C G63C C66U | 0.578 |
| A14G G23A U64G A69U | ≤ 0.5 |
| A14C C62U | 0.853 |
| U13G C22U A45U U59C | 0.54 |
| A14G G56U A65U G68C | ≤ 0.5 |
| A14C C31U A69U | ≤ 0.5 |
| A14C U47C | 0.79 |
| A14C C34U A36G G39C | 0.535 |
| A14C U19G U59C A69G | ≤ 0.5 |
| A14G G48C | 0.701 |
| A14U | 0.667 |
| A14C | 0.868 |
| A14G | 0.796 |
| A14U C24G A57C | ≤ 0.5 |
| U13C U59C | 0.858 |

| Variant | yeast fitness |
| --- | --- |
| U13C U59A | 0.768 |
| U13G A21U C22G U35A A65G A70C | ≤ 0.5 |
| A14G A45U C61U | 0.665 |
| A14C G17A | 0.679 |
| A14C U35C | 0.695 |
| A14G A36U A37G C46A G48A | ≤ 0.5 |
| A14G C31U G58C G68A | ≤ 0.5 |
| A14G A42U G44C U54A | ≤ 0.5 |
| A14C G23C A36U | 0.68 |
| A14C C22A C46A | 0.605 |
| A14G G50U G67C | ≤ 0.5 |
| A14U A37C C46U C61G | ≤ 0.5 |
| A14G C31G A37G | ≤ 0.5 |
| U13C C29G A36G G41A | ≤ 0.5 |
| U13G G17C C31U | ≤ 0.5 |
| A14G G39A | 0.751 |
| A14C C29U C30G C31A C34A G52C | ≤ 0.5 |
| A14G C30A C46U G52C C66U | ≤ 0.5 |
| A14C C30U A37C | 0.552 |
| A14U A43G | 0.537 |
| A14C C24A A37G C60U | ≤ 0.5 |
| A14G C22A C27A C29U A42C A70C | ≤ 0.5 |
| A14G A42G C46G | 0.517 |
| U13G U16C G63C | ≤ 0.5 |

| Variant | yeast fitness |
| --- | --- |
| A14G A65U | 0.737 |
| A14G A65C | 0.903 |
| A14C C34A C61U U64A A69G | ≤ 0.5 |
| A14U A40U U54A A70G | 0.568 |
| A14C U26A C29U C49U C62G G68C | 0.519 |
| U13C G44C G58C | 0.661 |
| A14G A45G C61A | ≤ 0.5 |
| A14G A42U C62U A70C | ≤ 0.5 |
| A14G C27G U54C | ≤ 0.5 |
| U13C C33G A40G U59A | ≤ 0.5 |
| A14G U26A C27G | ≤ 0.5 |
| A14U A15C C31G A43U | 0.627 |
| A14C C27U C34G G51A G67U | ≤ 0.5 |
| U13G A42C | 1 |
| A14G C22U C34U U35A C55A | ≤ 0.5 |
| A14C C29G G48C G67A | ≤ 0.5 |
| A14G G67A | 0.821 |
| A14G C49G A69U A70C | 0.618 |
| A14U A21G C29G U59A | ≤ 0.5 |
| A14G C33G A70U | 0.545 |
| A14C C61G | 0.536 |
| U13G A40G G44C C61G | ≤ 0.5 |
| A14G A15G A45U C66U | 0.619 |
| A14G G58C C66A | ≤ 0.5 |

| Variant | yeast fitness |
| --- | --- |
| A14G A43G C60U C62U A70C | ≤ 0.5 |
| A14G C24U C55U G67C | ≤ 0.5 |
| U13G G18A A20U C31G | 0.566 |
| A14C C24G G39A | ≤ 0.5 |
| A14C A20U C31U G38C U59A | ≤ 0.5 |
| A14G C55U A65G | 0.513 |
| U13C C29U C55U | ≤ 0.5 |
| A14C G44C | 0.577 |
| U13G U26A A45C A69C | 0.577 |
| A14G U19A C27U C34U C66U | ≤ 0.5 |
| A14G C22U C34U U54C C55A | ≤ 0.5 |
| A14G G52A | 0.631 |
| A14C C30A A36G C62U G63A A70U | ≤ 0.5 |
| A14C A70G | 0.749 |
| A14C C24G G41A G44A U53A C66U | ≤ 0.5 |
| A14G A42G G48C | 0.568 |
| U13G C22U G25A | 1.01 |
| A14C G68C | 0.687 |
| U13G U19A C27G | 0.626 |
| U13C C29G A65U A70U | 0.588 |
| A14C U32G G58A A65C | 0.645 |
| A14C A65C | 0.635 |
| A14C A65U | 0.62 |

Reference: the RNAGym collection of RNA variant scans (doi:10.1126/science.aae0568)
